# In ChEMBL document CHEMBL4350961, “Discovery of Pyrrolo[3,2- d]pyrimidin-4-one Derivatives as a New Class of Potent and Cell-Active Inhibitors of P300/CBP-Associated Factor Bromodomain” (J Med Chem, 2019):
# Calls of active or inactive are those of the source. The calls are words filed in the database; no cut-off is given here.
# How the values were obtained:
# MEF [1] = test: Effect on Erv3 gene expression in MEF cells at 2.5 uM measured after 48 hrs by RNA-sequencing analysis relative to control; format: functional, Mus musculus
# Outline: (§1)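 Mouse embryonic fibroblasts treated 48 h; negative-control enantiomer at 2.5 µM, DMSO as blank. Total RNA extracted with TRIzol, checked by NanoDrop, then RNA-seq with n = 3 per set. Genes called changed at >1.5-fold with p < 0.05 against blank.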
# MEF [2] = test: Effect on Dlx4 gene expression in MEF cells at 2.5 uM measured after 48 hrs by RNA-sequencing analysis relative to control; format: functional, Mus musculus; outline: as §1
# MEF [3] = test: Effect on Srcin1 gene expression in MEF cells at 2.5 uM measured after 48 hrs by RNA-sequencing analysis relative to control; format: functional, Mus musculus; outline: as §1
# MEF [4] = test: Effect on Myh3 gene expression in MEF cells at 2.5 uM measured after 48 hrs by RNA-sequencing analysis relative to control; format: functional, Mus musculus; outline: as §1
# MEF [5] = test: Effect on Gabra3 gene expression in MEF cells at 2.5 uM measured after 48 hrs by RNA-sequencing analysis relative to control; format: functional, Mus musculus; outline: as §1
# MEF [6] = test: Effect on Icos gene expression in MEF cells at 2.5 uM measured after 48 hrs by RNA-sequencing analysis relative to control; format: functional, Mus musculus; outline: as §1
# MEF [7] = test: Effect on S100a8 gene expression in MEF cells at 2.5 uM measured after 48 hrs by RNA-sequencing analysis relative to control; format: functional, Mus musculus; outline: as §1
# MEF [8] = test: Effect on Nuggc gene expression in MEF cells at 2.5 uM measured after 48 hrs by RNA-sequencing analysis relative to control; format: functional, Mus musculus; outline: as §1
# MEF [9] = test: Effect on Slc26a7 gene expression in MEF cells at 2.5 uM measured after 48 hrs by RNA-sequencing analysis relative to control; format: functional, Mus musculus; outline: as §1
# MEF [10] = test: Effect on H60b gene expression in MEF cells at 2.5 uM measured after 48 hrs by RNA-sequencing analysis relative to control; format: functional, Mus musculus; outline: as §1
# MEF [11] = test: Effect on Gucy1a3 gene expression in MEF cells at 2.5 uM measured after 48 hrs by RNA-sequencing analysis relative to control; format: functional, Mus musculus; outline: as §1
# MEF [12] = test: Effect on Hkdc1 gene expression in MEF cells at 2.5 uM measured after 48 hrs by RNA-sequencing analysis relative to control; format: functional, Mus musculus; outline: as §1
# MEF [13] = test: Effect on Ooep gene expression in MEF cells at 2.5 uM measured after 48 hrs by RNA-sequencing analysis relative to control; format: functional, Mus musculus; outline: as §1
# MEF [14] = test: Effect on Pyhin1 gene expression in MEF cells at 2.5 uM measured after 48 hrs by RNA-sequencing analysis relative to control; format: functional, Mus musculus; outline: as §1
# MEF [15] = test: Effect on Aatk gene expression in MEF cells at 2.5 uM measured after 48 hrs by RNA-sequencing analysis relative to control; format: functional, Mus musculus; outline: as §1
# MEF [16] = test: Effect on P2rx6 gene expression in MEF cells at 2.5 uM measured after 48 hrs by RNA-sequencing analysis relative to control; format: functional, Mus musculus; outline: as §1
# MEF [17] = test: Effect on Klk9 gene expression in MEF cells at 2.5 uM measured after 48 hrs by RNA-sequencing analysis relative to control; format: functional, Mus musculus; outline: as §1
# MEF [18] = test: Effect on Zfyve28 gene expression in MEF cells at 2.5 uM measured after 48 hrs by RNA-sequencing analysis relative to control; format: functional, Mus musculus
# Outline: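 MEF cells treated for 48 h with test compound, with (S,S) enantiomer at 2.5 µM as negative control and DMSO as blank; total RNA (TRIzol, n = 3 per set) analysed by RNA-seq; genes counted as changed at >1.5-fold, p < 0.05, relative to blank control.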
# MEF [19] = test: Effect on Erbb3 gene expression in MEF cells at 2.5 uM measured after 48 hrs by RNA-sequencing analysis relative to control; format: functional, Mus musculus; outline: as §1
# MEF [20] = test: Effect on Kcnk10 gene expression in MEF cells at 2.5 uM measured after 48 hrs by RNA-sequencing analysis relative to control; format: functional, Mus musculus; outline: as §1
# MEF [21] = test: Effect on Bmp3 gene expression in MEF cells at 2.5 uM measured after 48 hrs by RNA-sequencing analysis relative to control; format: functional, Mus musculus; outline: as §1
# MEF [22] = test: Effect on Slco1a5 gene expression in MEF cells at 2.5 uM measured after 48 hrs by RNA-sequencing analysis relative to control; format: functional, Mus musculus; outline: as §1
# [23] = target: T1, Histone acetyltransferase KAT2B (Homo sapiens, UniProt Q92831); test: Binding affinity to human N-terminal His-tagged PCAF assessed as change in melting temperature at 10 uM by SYPRO orange dye-based fluorescence assay
# Outline: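 Thermal shift with His-tagged human bromodomain at 2 μM final in 10 mM HEPES pH 7.5, 500 mM NaCl. Compound at 10 μM final with 0.1% DMSO; SYPRO Orange at 1:1000. Equilibrated 3 min at 25 °C, then heated from 25 to 95 °C at 1 °C/min. Melting temperature shift taken from fluorescence; at least duplicate.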
# Target sequence in this assay (Q92831 whole entry, looked up): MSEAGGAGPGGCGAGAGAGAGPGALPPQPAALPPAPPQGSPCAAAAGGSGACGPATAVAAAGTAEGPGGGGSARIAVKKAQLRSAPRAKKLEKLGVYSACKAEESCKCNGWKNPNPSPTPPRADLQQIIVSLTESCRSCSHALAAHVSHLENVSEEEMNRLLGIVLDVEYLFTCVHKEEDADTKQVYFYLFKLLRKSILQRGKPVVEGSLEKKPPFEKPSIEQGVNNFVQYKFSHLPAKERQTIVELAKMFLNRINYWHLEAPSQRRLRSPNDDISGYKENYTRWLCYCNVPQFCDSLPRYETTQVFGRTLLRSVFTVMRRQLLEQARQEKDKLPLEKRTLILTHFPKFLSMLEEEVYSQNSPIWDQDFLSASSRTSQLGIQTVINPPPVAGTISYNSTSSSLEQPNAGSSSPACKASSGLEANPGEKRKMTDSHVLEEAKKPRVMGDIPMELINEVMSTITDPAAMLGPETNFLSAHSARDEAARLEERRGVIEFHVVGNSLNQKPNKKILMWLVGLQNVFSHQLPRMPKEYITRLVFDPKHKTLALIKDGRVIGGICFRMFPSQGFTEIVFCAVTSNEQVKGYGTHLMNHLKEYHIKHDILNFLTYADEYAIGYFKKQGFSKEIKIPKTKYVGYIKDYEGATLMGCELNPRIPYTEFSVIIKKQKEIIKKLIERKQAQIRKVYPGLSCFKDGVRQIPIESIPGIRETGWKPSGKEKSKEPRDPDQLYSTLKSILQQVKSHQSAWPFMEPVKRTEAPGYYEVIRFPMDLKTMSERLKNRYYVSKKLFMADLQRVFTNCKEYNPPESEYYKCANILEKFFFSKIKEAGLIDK
# MEF [24] = test: Effect on Unc5a gene expression in MEF cells at 2.5 uM measured after 48 hrs by RNA-sequencing analysis relative to control; format: functional, Mus musculus; outline: as §1
# [25] = target: T1, Histone acetyltransferase KAT2B; test: Inhibition of Halo-tagged histone H3.3 binding to N-terminal Nano luciferase-fused full-length PCAF (unknown origin) expressed in HEK293T cells co-expressing C-terminal Halo-tagged histone H3.3 measured after 18 hrs by 618 fluorescent ligand-based BRET assay; format: cell-based
# Outline: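 HEK293T cells co-transfected with histone H3.3-HaloTag and PCAF-NanoLuc. After 20 h, cells replated at 2×10^5/ml in phenol red-free DMEM with 4% FBS, with or without 100 nM NanoBRET 618 ligand. Compound dilutions or DMSO added, then 18 h at 37 °C, 5% CO2. Nano-Glo substrate added; 610/460 nm ratio minus no-ligand blank, in mBU; n = 2 biological replicates.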
# MEF [26] = test: Effect on Hpgd gene expression in MEF cells at 2.5 uM measured after 48 hrs by RNA-sequencing analysis relative to control; format: functional, Mus musculus; outline: as §1
# MEF [27] = test: Effect on Gm36718 gene expression in MEF cells at 2.5 uM measured after 48 hrs by RNA-sequencing analysis relative to control; format: functional, Mus musculus; outline: as §1
# MEF [28] = test: Effect on Plekhg4 gene expression in MEF cells at 2.5 uM measured after 48 hrs by RNA-sequencing analysis relative to control; format: functional, Mus musculus; outline: as §1
# MEF [29] = test: Effect on Tfap4 gene expression in MEF cells at 2.5 uM measured after 48 hrs by RNA-sequencing analysis relative to control; format: functional, Mus musculus; outline: as §1
# MEF [30] = test: Effect on Lonrf3 gene expression in MEF cells at 2.5 uM measured after 48 hrs by RNA-sequencing analysis relative to control; format: functional, Mus musculus; outline: as §1
# MEF [31] = test: Effect on Nr4a3 gene expression in MEF cells at 2.5 uM measured after 48 hrs by RNA-sequencing analysis relative to control; format: functional, Mus musculus; outline: as §1
# MEF [32] = test: Effect on Cttnbp2 gene expression in MEF cells at 2.5 uM measured after 48 hrs by RNA-sequencing analysis relative to control; format: functional, Mus musculus; outline: as §1
# MEF [33] = test: Effect on Prrg3 gene expression in MEF cells at 2.5 uM measured after 48 hrs by RNA-sequencing analysis relative to control; format: functional, Mus musculus; outline: as §1
# MEF [34] = test: Effect on LL6 gene expression in MEF cells at 2.5 uM measured after 48 hrs by RNA-sequencing analysis relative to control; format: functional, Mus musculus; outline: as §1
SMILES,fold change (FC) (MEF [1]),fold change (FC) (MEF [2]),fold change (FC) (MEF [3]),fold change (FC) (MEF [4]),fold change (FC) (MEF [5]),fold change (FC) (MEF [6]),fold change (FC) (MEF [7]),fold change (FC) (MEF [8]),fold change (FC) (MEF [9]),fold change (FC) (MEF [10]),fold change (FC) (MEF [11]),fold change (FC) (MEF [12]),fold change (FC) (MEF [13]),fold change (FC) (MEF [14]),fold change (FC) (MEF [15]),fold change (FC) (MEF [16]),fold change (FC) (MEF [17]),fold change (FC) (MEF [18]),fold change (FC) (MEF [19]),fold change (FC) (MEF [20]),also measured
CN1C[C@@H](Nc2nc3cc[nH]c3c(=O)n2C)C[C@@H](c2ccc3c(c2)OCCO3)C1,>1.5,>1.5,>1.5,>1.5,>1.5,>1.5,>1.5,>1.5,>1.5,>1.5,>1.5,>1.5,>1.5,>1.5,>1.5,>1.5,>1.5,>1.5,>1.5,>1.5,fold change (FC) (MEF [21]): >1.5; fold change (FC) (MEF [22]): >1.5; ΔTm [23]: 0.7 °C; fold change (FC) (MEF [24]): >1.5; inhibition [25]: inactive; fold change (FC) (MEF [26]): >1.5; fold change (FC) (MEF [27]): >1.5; fold change (FC) (MEF [28]): >1.5; fold change (FC) (MEF [29]): >1.5; fold change (FC) (MEF [30]): >1.5; fold change (FC) (MEF [31]): >1.5; fold change (FC) (MEF [32]): >1.5; fold change (FC) (MEF [33]): >1.5; fold change (FC) (MEF [34]): >1.5
CN1C[C@H](Nc2nc3cc[nH]c3c(=O)n2C)C[C@H](c2ccc3c(c2)OCCO3)C1,>1.5,>1.5,>1.5,>1.5,>1.5,>1.5,>1.5,>1.5,>1.5,>1.5,>1.5,>1.5,>1.5,>1.5,>1.5,>1.5,>1.5,>1.5,>1.5,>1.5,fold change (FC) (MEF [21]): >1.5; fold change (FC) (MEF [22]): >1.5; ΔTm [23]: 9.5 °C; fold change (FC) (MEF [24]): >1.5; IC50 [25]: 118 nM; inhibition [25]: Dose-dependent effect; fold change (FC) (MEF [26]): >1.5; fold change (FC) (MEF [27]): >1.5; fold change (FC) (MEF [28]): >1.5; fold change (FC) (MEF [29]): >1.5; fold change (FC) (MEF [30]): >1.5; fold change (FC) (MEF [31]): >1.5; fold change (FC) (MEF [32]): >1.5; fold change (FC) (MEF [33]): >1.5; fold change (FC) (MEF [34]): >1.5
